CSC inhib: blocks cancer stem cells | cancer stem cell-like cells viability, luminescence | hit rate 1.1% among 300,000 | inhibition, % at 7.5 µM; in the data active = inhibition above about 75%; inconclusive = no clear call, values can overlap the other calls; tested in HMLE shEcad cells
SUMO Mot1 rescue: inhibitors of SUMOylation pathway: yeast Mot1-301 growth rescue; S. cerevisiae Mot1-301 growth rescue, ATP luminescence, 38.5C; percent above DMSO median, 100 means doubled; growth rescue, % at 18.8 µM; hit rate 1% among 320,000; AID 2716;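 active = every valid replicate shows activation above 250% relative to neutral control wells; inactive = the rest, any valid replicate at or below 250%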;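 also: OY570 slx delta 5 strain wells were the positive control but not used for scaling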
Efflux pump inh: blocks antifungal efflux pumps in multiplex yeast assay | inhibition, % at 10 µM | hit rate 0.44% among 330,000 | S. cerevisiae Candida pump triplex, Nile Red efflux;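 active = plate passing quality check with inhibition over a set limit, or well fluorescence over plate mean plus 4 SD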;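 also: Nile Red retained in pooled yeast measured as flow cytometry median fluorescence; 0% = buffer negative control and 100% = Enniatin B positive control; higher means more Nile Red kept so more efflux inhibition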
WT yeast gro inh: growth inhibition of WT yeast, mitochondrial fusion screen. mitochondrial fusion phenotypic screen, WT strain. inhibition, % at 10 µM. hit rate 2.1% among 190,000; in the data active = inhibition above about 58%; tested in S. cerevisiae
T cruzi repl: blocks replication of Trypanosoma cruzi | T. cruzi beta-gal in NIH3T3, luminescence, 90 h | AID 1885 | inhibition, % (no concentration beside the values) | hit rate 1.4% among 300,000;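 active = mean inhibition across valid replicates above about 55%, limit read from the data; inconclusive = mean below that limit but half or more replicates reach it; inactive = mean below it, under half of replicates reach it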;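 also: signal also drops with host cell toxicity which is not excluded here; 0% = plate median of DMSO wells and 100% = zero luminescence signal; higher percent means less beta-gal luminescence so fewer parasites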
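System: NIH/3T3 fibroblasts plus reporter T. cruzi. Medium: DMEM plus 2% FBS. Probe or stimulus: 5000 reporter trypomastigotes per well. Compound: single 50 nL compound addition per well in DMSO. Incubation: co-culture of at least 90 h after 3 h attachment. Detection: GalScreen β-gal luminescence, detergent lysis, 60 min. Evaluation: parasite load inhibition, %.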
Beta cell apopt: blocks beta cell apoptosis | hit rate 0.8% among 300,000 | INS-1E cytokine-induced death, ATP luminescence, 48 h; percent of positive-control rescue, neutral wells zero | protection from apoptosis, % (concentration not given with the values);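 active = Every replicate reaches about 75%, or at least half do and their mean reaches it too, limit read from the data; inconclusive = At least half of replicates reach the limit but their mean does not; inactive = Under half of replicates reach the limit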;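 also: 0% = cytokine-treated negative control wells and 100% = positive control rescue; higher means more ATP so stronger rescue from cytokine killing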
The depositor's hits bear a star. The list is not random: actives were taken first. Their share in the collection is about 4.8%.

Results for CC(C)NC(=S)N/N=C/c1ccc(C(C)(C)C)cc1 ?
CSC inhib: 43; SUMO Mot1 rescue: 12; Efflux pump inh: 0; WT yeast gro inh: 61*; T cruzi repl: 35; Beta cell apopt: 6

How did O=c1[nH]c(CN2CCN(C/C=C/c3ccccc3)CC2)nc2ccccc12 do in these assays?
CSC inhib: -14; SUMO Mot1 rescue: 10; Efflux pump inh: 0; WT yeast gro inh: -2; T cruzi repl: 72*; Beta cell apopt: -7

How did Cc1ccc(Nc2nc(N)nc(CCl)n2)c(C)c1 do in these assays?
CSC inhib: 2; SUMO Mot1 rescue: -4; Efflux pump inh: 0; T cruzi repl: 57*; Beta cell apopt: -3

What do the screens show for `CSCCC(=O)Nc1cc(S(=O)(=O)N2CCOCC2)ccc1N1CCN(C)CC1`?
CSC inhib: 5; SUMO Mot1 rescue: 14; Efflux pump inh: 0; WT yeast gro inh: 3; T cruzi repl: 65*; Beta cell apopt: -4

What do the screens show for `COc1ccc(CCNc2ncnc3c2oc2ccccc23)cc1OC`?
CSC inhib: -3; SUMO Mot1 rescue: 22; Efflux pump inh: 0; WT yeast gro inh: -24; T cruzi repl: -21; Beta cell apopt: 107*

How did O=C(Cc1cccs1)Nc1cccc(-c2nc3cc4ccccc4cc3[nH]2)c1 do in these assays?
CSC inhib: 99*; SUMO Mot1 rescue: 811*; Efflux pump inh: 0; WT yeast gro inh: 34; T cruzi repl: 37; Beta cell apopt: 30

How did O=C(Cc1ccccc1)NNC(=O)c1cnccn1 do in these assays?
CSC inhib: -6; SUMO Mot1 rescue: 45; Efflux pump inh: 0; WT yeast gro inh: 3; T cruzi repl: -13; Beta cell apopt: -1

What do the screens show for `Cc1cc(O)c(/C=N/Nc2ccc(Cl)cc2)c(=O)o1`?
CSC inhib: 3; SUMO Mot1 rescue: 127; Efflux pump inh: 0; WT yeast gro inh: 8; T cruzi repl: 22; Beta cell apopt: 1

How did COc1ccc(N(CC(=O)N2CCC(C(N)=O)CC2)S(=O)(=O)c2ccccc2)cc1 do in these assays?
CSC inhib: -8; SUMO Mot1 rescue: 4; Efflux pump inh: 0; T cruzi repl: -13; Beta cell apopt: -5

Results for O=S(=O)(NCC1CCCO1)c1ccc(S(=O)(=O)N(Cc2ccc(F)cc2)Cc2ccccn2)cc1 (stereo not given) ?
CSC inhib: 4; SUMO Mot1 rescue: -11; Efflux pump inh: 0; WT yeast gro inh: -5; T cruzi repl: -12; Beta cell apopt: -3

How did Cc1nc(NCc2ccco2)c2c(C)c(C)sc2n1 do in these assays?
CSC inhib: 98*; SUMO Mot1 rescue: -5; Efflux pump inh: 0; WT yeast gro inh: 2; T cruzi repl: -44; Beta cell apopt: 28

How did Cc1ccc2nc(NC(=O)c3cccc(-c4cc5ccccc5oc4=O)c3)sc2c1 do in these assays?
CSC inhib: 99*; SUMO Mot1 rescue: -1; Efflux pump inh: 0; WT yeast gro inh: -5; T cruzi repl: 64*; Beta cell apopt: 56

What do the screens show for `O=[N+]([O-])c1ccc(/C=C/c2ccncc2)cc1`?
CSC inhib: 3; SUMO Mot1 rescue: 125; Efflux pump inh: 0; T cruzi repl: 65*; Beta cell apopt: 3

Results for O=C(COC(=O)C12CC3CC(CC(O)(C3)C1)C2)Nc1ccccc1OC(F)F ?
SUMO Mot1 rescue: 4; Efflux pump inh: 0; WT yeast gro inh: 58*; T cruzi repl: -6; Beta cell apopt: -9

Results for COc1cccc(NC(=O)COC(=O)c2ccc(C)c(S(=O)(=O)N3CCCCC3)c2)c1 ?
CSC inhib: 9; SUMO Mot1 rescue: -6; Efflux pump inh: 0; Beta cell apopt: -2

What do the screens show for `O=C(C[n+]1ccc(/C=N/O)cc1)N1CCCCC1`?
CSC inhib: 0; SUMO Mot1 rescue: -19; Efflux pump inh: 0; T cruzi repl: 0; Beta cell apopt: -4

Results for CC(Sc1nnc(-c2ccncc2)n1C)C(=O)Nc1ccc(N2CCOCC2)cc1 (stereo not given) ?
SUMO Mot1 rescue: 7; Efflux pump inh: 0; Beta cell apopt: -2

Results for CCCCOc1ccc(Cc2n[nH]c(=S)n2N)cc1 ?
CSC inhib: -1; SUMO Mot1 rescue: -4; Efflux pump inh: 0; WT yeast gro inh: 17; T cruzi repl: 11; Beta cell apopt: -3

Source: PubChem
